Measurements published in ChEMBL document CHEMBL1151473, “Posaconazole activity against Candida glabrata after exposure to caspofungin or amphotericin B” (2008).
≈ marks a conversion by molar mass, not a printed value. Calls of active or inactive are those of the source. No cut-off for these calls is given here.

Legend:
Nakaseomyces glabratus [1] = test: (§1) Antifungal activity against 2.44 x 10^8 CFU Candida glabrata isolate 4293 infected in CD1 mouse assessed as inhibition of regrowth in fungal burden in kidney at 1 mg/kg/day, ip administered from day 1 to day 2 post viral challenge measured on day 7 postinfection; type: functional, organism-based
Method in brief: (§2)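 Male CD1 mice (25 g) made neutropenic with cyclophosphamide 200 mg/kg/day ip on days −4, +1 and +4 postinfection. Infected iv with C. glabrata 4293 in 0.2 ml. Treatment began 24 h postchallenge, with 1 mg/kg/day ip in 0.2 ml. Sacrifice on day 3 or day 7. Kidney pairs homogenized; diluted and undiluted aliquots plated on Sabouraud dextrose agar for CFU. Medians reported; 7–8 mice per group.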

Nakaseomyces glabratus [2] = test: Antifungal activity against Candida glabrata isolate 4198 after 48 hrs by broth microdilution method; type: functional
Method in brief: (§3)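 CLSI broth microdilution with final drug concentrations […], incubated at 35°C and read spectrophotometrically at 490 nm at 24 and 48 h. MIC is the first concentration giving 50% turbidity reduction versus control, or 90% for amphotericin B. Run in quintuplicate.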

Nakaseomyces glabratus [3] = test: (§4) Antifungal activity against 1.04 x 10^8 CFU Candida glabrata isolate 4293 infected in CD1 mouse assessed as inhibition of regrowth in fungal burden in kidney at 1 mg/kg/day, ip administered from day 1 to day 2 post viral challenge measured on day 7 postinfection; type: functional, organism-based; method in brief: as §2
Nakaseomyces glabratus [4] = test: Antifungal activity against 2.44 x 10^8 CFU Candida glabrata isolate 4293 infected in CD1 mouse assessed as reduction in fungal burden per kidney pair at 1 mg/kg/day, ip administered from day 1 to day 2 post viral challenge measured on day 3 postinfection; type: functional, organism-based; method in brief: as §2
Nakaseomyces glabratus [5] = test: (§5) Antifungal activity against 1.04 x 10^8 CFU Candida glabrata isolate 4293 infected in CD1 mouse assessed as reduction in viral count per kidney pair at 1 mg/kg/day, ip administered from day 1 to day 2 followed by PEG-200 infusion from day 3 to day 6 post viral challenge measured on day 7 postinfection relative to control; type: functional, organism-based; method in brief: as §2
Candida parapsilosis [6] = test: Antifungal activity against Candida parapsilosis ATCC 22019 after 48 hrs by broth microdilution method; type: functional; conditions: Lodderomyces parapsilosis, ATCC 22019, 48 h; method in brief: as §3
Nakaseomyces glabratus [7] = test: Antifungal activity against Candida glabrata isolate 4293 after 48 hrs by broth microdilution method; type: functional; method in brief: as §3
Nakaseomyces glabratus [8] = test: as §4, with “day 2 followed by PEG-200 infusion from day 3 to day 6 post viral” for “day 2 post viral”; type: functional, organism-based; method in brief: as §2
Nakaseomyces glabratus [9] = test: as §1, with “day 2 followed by PEG-200 infusion from day 3 to day 6 post viral” for “day 2 post viral”; type: functional, organism-based; method in brief: as §2
Nakaseomyces glabratus [10] = test: Antifungal activity against Candida glabrata isolate 4370 after 48 hrs by broth microdilution method; type: functional; method in brief: as §3
Nakaseomyces glabratus [11] = test: Antifungal activity against 1.04 x 10^8 CFU Candida glabrata isolate 4293 infected in CD1 mouse assessed as reduction in fungal burden per kidney pair at 1 mg/kg/day, ip administered from day 1 to day 2 post viral challenge measured on day 3 postinfection; type: functional, organism-based; method in brief: as §2
Nakaseomyces glabratus [12] = test: as §5, with “2.44” for “1.04”; type: functional, organism-based; method in brief: as §2
Nakaseomyces glabratus [13] = test: Antifungal activity against Candida glabrata isolate 4205 after 48 hrs by broth microdilution method; type: functional; conditions: isolate 4205, 48 h; method in brief: as §3
Nakaseomyces glabratus [14] = test: Antifungal activity against Candida glabrata isolate 4205 after 24 hrs by broth microdilution method; type: functional; conditions: isolate 4205, 24 h; method in brief: as §3
Candida parapsilosis [15] = test: Antifungal activity against Candida parapsilosis ATCC 22019 after 24 hrs by broth microdilution method; type: functional; conditions: Lodderomyces parapsilosis, ATCC 22019, 24 h
Method in brief: (§6)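 CLSI broth microdilution, final drug concentrations 0.0078–8 µg/ml. Incubated at 35°C and read at 24 and 48 h by OD490. MIC is the first concentration giving 50% (azole, echinocandin) or 90% (polyene) less turbidity than the drug-free control. Quintuplicate.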

Nakaseomyces glabratus [16] = test: Antifungal activity against 2.44 x 10^8 CFU Candida glabrata isolate 4293 infected in CD1 mouse assessed as inhibition of regrowth in fungal burden in kidney at 1 mg/kg/day, ip administered from day 1 to day 2 post viral challenge measured on day 3 postinfection; type: functional, organism-based; method in brief: as §2
Nakaseomyces glabratus [17] = test: Antifungal activity against Candida glabrata isolate 4198 after 24 hrs by broth microdilution method; type: functional; method in brief: as §3
Nakaseomyces glabratus [18] = test: Antifungal activity against Candida glabrata isolate 4370 after 24 hrs by broth microdilution method; type: functional; method in brief: as §3
Nakaseomyces glabratus [19] = test: Antifungal activity against Candida glabrata isolate 4293 after 24 hrs by broth microdilution method; type: functional; method in brief: as §6
Nakaseomyces glabratus [20] = test: Antifungal activity against 1.04 x 10^8 CFU Candida glabrata isolate 4293 infected in CD1 mouse assessed as inhibition of regrowth in fungal burden in kidney at 1 mg/kg/day, ip administered from day 1 to day 2 post viral challenge measured on day 3 postinfection; type: functional, organism-based; method in brief: as §2

| SMILES | Activity (Nakaseomyces glabratus [1]) | MIC (Nakaseomyces glabratus [2]) | Activity (Nakaseomyces glabratus [3]) | Activity (Nakaseomyces glabratus [4]) | Activity (Nakaseomyces glabratus [5]) | MIC (Candida parapsilosis [6]) | MIC (Nakaseomyces glabratus [7]) | Activity (Nakaseomyces glabratus [8]) | Activity (Nakaseomyces glabratus [9]) | MIC (Nakaseomyces glabratus [10]) | Activity (Nakaseomyces glabratus [11]) | Activity (Nakaseomyces glabratus [12]) | MIC (Nakaseomyces glabratus [13]) | MIC (Nakaseomyces glabratus [14]) | MIC (Candida parapsilosis [15]) | Activity (Nakaseomyces glabratus [16]) | MIC (Nakaseomyces glabratus [17]) | MIC (Nakaseomyces glabratus [18]) | MIC (Nakaseomyces glabratus [19]) | Activity (Nakaseomyces glabratus [20]) |
| --- | --- | --- | --- | --- | --- | --- | --- | --- | --- | --- | --- | --- | --- | --- | --- | --- | --- | --- | --- | --- |
| C[C@@H]1[C@H](O)[C@@H](C)/C=C/C=C/C=C/C=C/C=C/C=C/C=C/[C@H](O[C@@H]2O[C@H](C)[C@@H](O)[C@H](N)[C@@H]2O)C[C@@H]2O[C@](O)(C[C@@H](O)C[C@@H](O)[C@H](O)CC[C@@H](O)C[C@@H](O)CC(=O)O[C@H]1C)C[C@H](O)[C@H]2C(=O)O [AMPHOTERICIN B] | inactive | 0.5 µg/mL (≈ 0.541 µM) | inactive | inactive | Active | 1 µg/mL (≈ 1.08 µM) | 0.5 µg/mL (≈ 0.541 µM) | inactive | inactive | 1 µg/mL (≈ 1.08 µM) | inactive | Active | 0.5 µg/mL (≈ 0.541 µM) | – | – | – | – | – | – | – |
| CC[C@H](C)C[C@H](C)CCCCCCCCC(=O)N[C@H]1C[C@@H](O)[C@@H](NCCN)NC(=O)[C@@H]2[C@@H](O)CCN2C(=O)[C@H]([C@H](O)CCN)NC(=O)[C@H]([C@H](O)[C@@H](O)c2ccc(O)cc2)NC(=O)[C@@H]2C[C@@H](O)CN2C(=O)[C@H]([C@@H](C)O)NC1=O [CASPOFUNGIN] | Active | – | Active | inactive | Active | – | – | – | – | – | inactive | Active | – | 0.25 µg/mL (≈ 0.229 µM) | 0.25 µg/mL (≈ 0.229 µM) | Active | 0.25 µg/mL (≈ 0.229 µM) | 0.125 µg/mL (≈ 0.114 µM) | ≤ 0.03 µg/mL | Active |
